ChEMBL document CHEMBL1124174, “Substituted benzamides. 1. Potential nondopaminergic antagonists of chemotherapy-induced nausea and emesis” (J Med Chem, 1988)

Assays:
D(2) dopamine receptor = D(2) dopamine receptor (Rattus norvegicus, UniProt P61169); experiment: In vitro antagonistic activity against Dopamine receptor D2 was evaluated for the inhibition of [3H]spiperone binding
Outline: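 Rat striatal membranes were prepared by differential centrifugation in 50 mM Tris pH 7.4 at 4 °C. Membrane protein (10 mg) was incubated 15 min at 37 °C with 0.1 nM [3H]spiperone and varying competitor concentrations. Buffer: 50 mM Tris HCl pH 7.5, 0.1% ascorbic acid, pargyline, 120 mM NaCl, 5 mM KCl, 2 mM CaCl2, 1 mM MgCl2. (+)-Butaclamol defined nonspecific binding. Bound ligand was collected by filtration and scintillation counted. IC50 by log-logit regression.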

[1] = molecular target: D(2) dopamine receptor (Canis lupus familiaris) (UniProt Q9GJU1); experiment: In vivo antagonism activity against dopamine D2 receptor was measured as emesis in dog when administered subcutaneously; type: functional, organism-based
Canis familiaris [2] = experiment: In vivo antagonism of cisplatin-induced emesis in dog measured as emetic episodes, twice the dose of 1 mg/kg in 2 dogs; type: functional, Canis lupus familiaris
Outline: (§1)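 Nonfasted mature male or female beagles were dosed sc twice, 30 min before and 120 min after cisplatin (3 mg/kg iv; 3 mg/mL in warm 0.9% saline, used immediately). Emesis was observed up to 5 h; events within 2 min counted as one episode. Results were given as mean emetic episodes and % protection versus a dynamic control (historical and concurrent saline means pooled). t test versus saline.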

Canis familiaris [3] = experiment: In vivo antagonism of cisplatin-induced emesis in dog measured as percentage protection for twice the dose of 1 mg/kg in 2 dogs; type: functional, Canis lupus familiaris; outline: as §1
Mustela putorius furo [4] = experiment: In vivo antagonism of cisplatin-induced emesis in ferret measured as emetic episodes, twice the dose of 3 mg/kg and in 3 ferrets; type: functional
Outline: (§2)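 Nonfasted castrated male Fitch ferrets (1–1.5 kg) had jugular catheters implanted ≥48 h earlier under anesthesia. Compounds or saline were given iv twice, 5 min before and 90 min after cisplatin (12 mg/kg iv; 12 mg/mL in warm 0.9% saline). Emesis was observed up to 4 h; events within 1 min counted as one episode. Results were given as mean emetic episodes and % protection versus a pooled historical/concurrent control. t test versus saline.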

Mustela putorius furo [5] = experiment: In vivo antagonism of cisplatin-induced emesis in ferret measured as percentage protection for twice the dose of 3 mg/kg and in 3 ferrets; type: functional; outline: as §2
[6] = molecular target: D(2) dopamine receptor (Rattus norvegicus) (UniProt P61169); experiment: In vivo antagonism activity against D2 receptor was measured as stereotypy in rat when administered subcutaneously; type: functional, organism-based
Outline: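 Male Long Evans rats (275 g) were dosed sc in dilute aqueous HCl (pH 4.5-5.5) 30 min before apomorphine (1 mg/kg sc).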

[7] = molecular target: D(2) dopamine receptor (Rattus norvegicus) (UniProt P61169); experiment: In vivo antagonistic activity against dopamine D2 receptor was measured as catalepsy in rat when administered subcutaneously; type: functional, organism-based
Outline: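 Male Long Evans rats (275 g) received graded sc doses in dilute aqueous HCl (pH 4.5-5.5). They were observed 180 min for catalepsy, scored when the animal stayed stationary ≥15 s on a four-cork template.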

Mustela putorius furo [8] = experiment: In vivo antagonism of cisplatin-induced emesis in ferret measured as emetic episodes, twice the dose of 1 mg/kg and in 3 ferrets; type: functional; outline: as §2
Mustela putorius furo [9] = experiment: In vivo antagonism of cisplatin-induced emesis in ferret measured as percentage protection for twice the dose of 1 mg/kg and in 3 ferrets; type: functional; outline: as §2

Chain of D(2) dopamine receptor (Rattus norvegicus) (P61169 whole entry): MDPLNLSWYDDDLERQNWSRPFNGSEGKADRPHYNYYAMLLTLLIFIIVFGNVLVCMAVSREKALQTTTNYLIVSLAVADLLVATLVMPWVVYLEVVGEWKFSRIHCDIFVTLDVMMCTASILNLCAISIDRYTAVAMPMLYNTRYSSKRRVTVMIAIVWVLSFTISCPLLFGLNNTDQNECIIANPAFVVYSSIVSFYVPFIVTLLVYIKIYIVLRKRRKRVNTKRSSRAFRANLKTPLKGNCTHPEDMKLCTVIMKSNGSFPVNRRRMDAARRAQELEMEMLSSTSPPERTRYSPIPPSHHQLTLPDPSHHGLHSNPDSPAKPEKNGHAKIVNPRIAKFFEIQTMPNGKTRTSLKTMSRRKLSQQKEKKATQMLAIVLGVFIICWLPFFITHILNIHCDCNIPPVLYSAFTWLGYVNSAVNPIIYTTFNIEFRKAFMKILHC
Chain of D(2) dopamine receptor (P61169 whole entry): as above
Chain of D(2) dopamine receptor (Canis lupus familiaris) (Q9GJU1 whole entry): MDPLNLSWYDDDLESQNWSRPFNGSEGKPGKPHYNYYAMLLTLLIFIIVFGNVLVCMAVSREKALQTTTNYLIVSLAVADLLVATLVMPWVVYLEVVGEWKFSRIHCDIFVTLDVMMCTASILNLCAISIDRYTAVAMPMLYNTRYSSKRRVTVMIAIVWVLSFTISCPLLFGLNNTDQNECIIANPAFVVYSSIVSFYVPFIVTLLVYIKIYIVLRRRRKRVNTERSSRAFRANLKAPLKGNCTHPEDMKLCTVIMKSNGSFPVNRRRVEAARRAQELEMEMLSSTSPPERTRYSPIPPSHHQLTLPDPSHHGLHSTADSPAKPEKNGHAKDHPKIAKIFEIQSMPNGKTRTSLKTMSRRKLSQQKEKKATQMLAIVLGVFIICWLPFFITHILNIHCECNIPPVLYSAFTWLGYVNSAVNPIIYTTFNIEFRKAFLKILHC

IC50 (D(2) dopamine receptor) [nM]	ED50 [6] [mg/kg]	Compound	ED50 [1] [mg/kg]	Emetic episodes (Canis familiaris [2])	Protection (Canis familiaris [3]) [%]	Emetic episodes (Mustela putorius furo [4])	Protection (Mustela putorius furo [5]) [%]	ED50 [7] [mg/kg]	Emetic episodes (Mustela putorius furo [8])	Protection (Mustela putorius furo [9]) [%]
200		C=CCN1CCCC1CNC(=O)c1cc2[nH]nnc2cc1OC (configuration not stated) [ALIZAPRIDE]								
> 1000	> 40	CCN(CC)CCNC(=O)c1cc(Cl)c(N)cc1OC/C(C)=N/O	> 3	2.5	79	0	100	> 40		
> 1000	> 40	CCN(CC)CCNC(=O)c1cc(Cl)c(N)cc1OCC1=NCCN1	> 3	1.5	88	1	86	> 40		
> 1000	> 40	CCN(CC)CCNC(=O)c1cc(Cl)c(N)cc1OCCO	> 3	3	76	2.3	68	> 40		
> 1000	> 40	CCN(CC)CCNC(=O)c1cc(Cl)c(N)cc1OCC(O)Cc1ccccc1 (configuration not stated)	> 3					> 40	3.3	54
> 1000	> 40	CCN(CC)CCNC(=O)c1cc(Cl)c(N)c2c(C)c(C)oc12	> 3			3.3	53	> 40		
	> 40	CCN(CC)CCNC(=O)c1cc(Cl)c(N)cc1OC(C)C(C)O (stereo in doubt; 8g)	> 3					> 40		
> 1000	> 40	CCN(CC)CCNC(=O)c1cc(Cl)c(N)cc1OCC(=O)c1cccs1		3	75	0.3	95	> 40		
> 1000	> 40	CCN(CC)CCNC(=O)c1cc(Cl)c(N)cc1OCC(=O)OC	> 3			5	30	> 40		
> 1000	> 40	CCN(CC)CCNC(=O)c1cc(Cl)c(N)cc1OCc1cc(C)no1	> 3			2	72	> 40		
> 1000	> 40	CCN(CC)CCNC(=O)c1cc(Cl)c(N)cc1OCC(O)COC (configuration not stated)	> 3			3.3	54	> 40		
> 1000	> 40	CCN(CC)CCNC(=O)c1cc(Cl)c(N)cc1OCC1(C)CO1 (configuration not stated)	> 3			3.3	53	> 40		
> 1000		C=CCN1CCCC1CNC(=O)c1cc2[nH]nnc2cc1O (configuration not stated)								
> 1000	> 40	C/C=C/COc1cc(N)c(Cl)cc1C(=O)NCCN(CC)CC	> 3	2.5	80	0.7	90	> 40		
> 1000	> 40	CCN(CC)CCN1CCOc2cc(N)c(Cl)cc2C1=O	> 3					> 40	6	14
> 1000	> 40	CCN(CC)CCNC(=O)c1cc(Cl)c(N)cc1OC(C)/C(C)=N/O (configuration not stated)	> 3					> 40	4.3	44
	> 40	CCN(CC)CCNC(=O)c1cc(Cl)c(N)cc1OC[C@@H](C)O (stereo in doubt; 8e)	> 3					> 40		
> 1000	> 40	CCN(CC)CCNC(=O)c1cc(Cl)c(N)cc1OCC(O)CO (configuration not stated)	> 3			6.3	10	> 40		
> 1000	> 40	CCN(CC)CCNC(=O)c1cc(Cl)c(N)cc1OCCC1(C)OCCO1	> 3			1.3	80	> 40		
